Data taken from ChEMBL document CHEMBL3603811, “Design, chemical synthesis and biological evaluation of 3-spiromorpholinone/3-spirocarbamate androsterone derivatives as inhibitors of 17β-hydroxysteroid dehydrogenase type 3” (Bioorg Med Chem, 2015).

Legend:
LAPC4 [1] = assay: Androgenic activity in human LAPC4 cells expressing androgen receptor assessed as induction of cell proliferation at 0.1 uM after 3 days by MTS assay relative to control; assay type: functional
In short: (§1)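 LAPC-4 (AR+) cells in RPMI-1640 with 5% dextran-coated charcoal-treated FBS to remove hormones. Triplicate cultures of 10,000 cells preincubated 24 h at 37 °C, 5% CO2. Compounds from 10^-2 M DMSO stock, diluted in medium, added for 3 days (final DMSO 0.05%; vehicle controls). Growth read by MTS. Androgenicity = % proliferation minus basal set at 100%.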

LAPC4 [2] = assay: Androgenic activity in human LAPC4 cells expressing androgen receptor assessed as induction of cell proliferation at 1 uM after 3 days by MTS assay relative to control; assay type: functional; in short: as §1
[3] = molecular target: T1, 17-beta-hydroxysteroid dehydrogenase type 3 (Rattus norvegicus) (UniProt O54939); assay: Inhibition of 17beta-HSD3 in rat testes microsomes using [14C]-4-androstene-3,17-dione as substrate measured based on 33% of initial enzyme transformation at 0.1 uM after 2 hrs; settings: Testis
T1 sequence (whole entry): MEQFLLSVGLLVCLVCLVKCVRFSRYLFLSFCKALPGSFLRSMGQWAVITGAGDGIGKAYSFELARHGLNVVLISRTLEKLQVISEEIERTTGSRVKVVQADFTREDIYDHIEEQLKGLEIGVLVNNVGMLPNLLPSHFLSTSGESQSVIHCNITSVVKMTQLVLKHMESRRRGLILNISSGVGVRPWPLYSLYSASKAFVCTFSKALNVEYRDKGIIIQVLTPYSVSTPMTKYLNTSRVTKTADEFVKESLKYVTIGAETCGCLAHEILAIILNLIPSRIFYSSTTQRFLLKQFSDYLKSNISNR
In short: (§2)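 Rat testis microsomes: homogenate in phosphate/sucrose/EDTA buffer pH 7.5 with protease inhibitors, spun 12,500g, then pellet from 100,000g, at 4 °C. Reaction 2 h at 37 °C in 50 mM sodium phosphate pH 7.4, 20% glycerol, 1 mM EDTA, with NADPH and [14C]-Δ4-dione (50 nM). Inhibitor in DMSO. [14C]-T and substrate identified against reference steroids and quantified. Percent transformation and percent inhibition calculated.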

[4] = molecular target: T1, 17-beta-hydroxysteroid dehydrogenase type 3 (Rattus norvegicus); assay: Inhibition of 17beta-HSD3 in rat testes microsomes using [14C]-4-androstene-3,17-dione as substrate measured based on 33% of initial enzyme transformation at 1 uM after 2 hrs; settings: Testis; in short: as §2
[5] = molecular target: T1, 17-beta-hydroxysteroid dehydrogenase type 3 (Rattus norvegicus); assay: Inhibition of 17beta-HSD3 in rat testes microsomes using [14C]-4-androstene-3,17-dione as substrate measured based on 33% of initial enzyme transformation at 10 uM after 2 hrs; settings: Testis; in short: as §2
[6] = molecular target: T1, 17-beta-hydroxysteroid dehydrogenase type 3 (Rattus norvegicus); assay: Inhibition of 17beta-HSD3 in rat testes microsomes using [14C]-4-androstene-3,17-dione as substrate measured based on 18% of initial enzyme transformation at 0.1 uM after 2 hrs; settings: Testis; in short: as §2
[7] = molecular target: T1, 17-beta-hydroxysteroid dehydrogenase type 3 (Rattus norvegicus); assay: Inhibition of 17beta-HSD3 in rat testes microsomes using [14C]-4-androstene-3,17-dione as substrate measured based on 18% of initial enzyme transformation at 1 uM after 2 hrs; settings: Testis; in short: as §2
[8] = molecular target: T1, 17-beta-hydroxysteroid dehydrogenase type 3 (Rattus norvegicus); assay: Inhibition of 17beta-HSD3 in rat testes microsomes using [14C]-4-androstene-3,17-dione as substrate measured based on 4% of initial enzyme transformation at 1 uM after 2 hrs; settings: Testis; in short: as §2
[9] = molecular target: T1, 17-beta-hydroxysteroid dehydrogenase type 3 (Rattus norvegicus); assay: Inhibition of 17beta-HSD3 in rat testes microsomes using [14C]-4-androstene-3,17-dione as substrate measured based on 4% of initial enzyme transformation at 10 uM after 2 hrs; settings: Testis; in short: as §2
[10] = molecular target: T1, 17-beta-hydroxysteroid dehydrogenase type 3 (Rattus norvegicus); assay: Inhibition of 17beta-HSD3 in rat testes microsomes using [14C]-4-androstene-3,17-dione as substrate measured based on 18% of initial enzyme transformation at 0.01 uM after 2 hrs; settings: Testis; in short: as §2
[11] = molecular target: T2, 17-beta-hydroxysteroid dehydrogenase type 3 (Rattus norvegicus, UniProt O54939); assay: Inhibition of 17beta-HSD3 in rat testes microsomes using [14C]-4-androstene-3,17-dione as substrate after 2 hrs; parameters: species or system Testis; in short: as §2
T2 sequence (O54939 whole entry): T1 sequence (whole entry)

[12] = molecular target: T1, 17-beta-hydroxysteroid dehydrogenase type 3 (Rattus norvegicus); assay: Ratio of delta4-dione IC50 to compound IC50 for 17beta-HSD3 in rat testes microsomes; settings: Testis
[13] = molecular target: T3, 17-beta-hydroxysteroid dehydrogenase type 3 (Homo sapiens) (UniProt P37058); assay: Inhibition of 17beta-HSD3 (unknown origin) expressed in human LNCaP cells using [14C]-4-androstene-3,17-dione as substrate at 1 uM after 3 hrs; assay type: cell-based
T3 sequence (whole entry): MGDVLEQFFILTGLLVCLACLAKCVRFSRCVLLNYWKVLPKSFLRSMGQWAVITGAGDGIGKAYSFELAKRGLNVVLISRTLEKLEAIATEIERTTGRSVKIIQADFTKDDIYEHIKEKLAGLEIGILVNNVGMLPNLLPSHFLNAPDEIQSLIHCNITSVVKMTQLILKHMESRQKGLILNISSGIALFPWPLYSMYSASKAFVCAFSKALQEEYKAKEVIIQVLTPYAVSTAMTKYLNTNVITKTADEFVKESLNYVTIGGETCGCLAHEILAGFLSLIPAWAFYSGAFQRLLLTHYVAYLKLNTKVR
In short: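 LNCaP cells stably transfected with 17β-HSD3, kept under hygromycin, which was omitted during assay. 15,000 cells/well grown 3 days in protocol medium, then given 15 nM [14C]-4-androstene-3,17-dione plus inhibitor in DMSO (final 0.05%) for 3 h. Steroids extracted from medium, separated by TLC and quantified. Percent inhibition of T formation calculated.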

SMILES	Activity (LAPC4 [1])	Activity (LAPC4 [2])	inhibition [3]	inhibition [4]	inhibition [5]	inhibition [6]	inhibition [7]	inhibition [8]	inhibition [9]	inhibition [10]	IC50 [11]	Ratio IC50 [12]	inhibition [13]
C[C@]12CC[C@@]3(C[C@@H]1CC[C@@H]1[C@@H]2CC[C@]2(C)C(=O)CC[C@@H]12)CN(Cc1ccc(C(F)(F)F)cc1)CC(=O)O3	12.3%	31.7%	83.4%	94%	91.2%	–	–	–	–	–	–	–	–
CC(C)C[C@H]1C(=O)O[C@@]2(CC[C@@]3(C)[C@@H](CC[C@@H]4[C@@H]3CC[C@]3(C)C(=O)CC[C@@H]43)C2)CN1Cc1ccccc1	8.4%	44.2%	–	–	–	62.9%	93.1%	77.3%	87.1%	–	–	–	–
C[C@]12CC[C@@]3(C[C@@H]1CC[C@@H]1[C@@H]2CC[C@]2(C)C(=O)CC[C@@H]12)CN(C(=O)c1ccc(C(F)(F)F)cc1)CC(=O)O3	0%	0%	–	–	–	45.4%	87.1%	–	–	24.3%	88 nM	2	40%
C[C@]12CC[C@@]3(C[C@@H]1CC[C@@H]1[C@@H]2CC[C@]2(C)C(=O)CC[C@@H]12)CN(Cc1ccc(OCc2ccccc2)cc1)CC(=O)O3	0%	16.7%	80.4%	90.8%	93.4%	–	–	–	–	–	–	–	–
C[C@]12CC[C@@]3(C[C@@H]1CC[C@@H]1[C@@H]2CC[C@]2(C)C(=O)CC[C@@H]12)CN(CCc1ccc(C(F)(F)F)cc1)CC(=O)O3	40.2%	76.1%	70.7%	92.1%	93.3%	–	–	–	–	–	–	–	–
C[C@]12CC[C@@]3(C[C@@H]1CC[C@@H]1[C@@H]2CC[C@]2(C)C(=O)CC[C@@H]12)CN(Cc1ccc(-c2ccccc2)cc1)CC(=O)O3	47.7%	55.1%	81.9%	93.1%	95.2%	–	–	–	–	–	–	–	–
C[C@]12CC[C@@]3(C[C@@H]1CC[C@@H]1[C@@H]2CC[C@]2(C)C(=O)CC[C@@H]12)CN(Cc1ccc(OC(F)(F)F)cc1)CC(=O)O3	45.9%	74.9%	79%	93.8%	95.7%	–	–	–	–	–	–	–	–
O=C1OC2(CCCCC2)CN(Cc2ccccc2)[C@H]1Cc1ccccc1	–	–	–	–	29.2%	–	–	–	–	–	–	–	–
COC(=O)[C@@H](CC(C)C)N1C[C@]2(CC[C@@]3(C)[C@@H](CC[C@@H]4[C@@H]3CC[C@]3(C)C(=O)CC[C@@H]43)C2)OC1=O	1.5%	21.9%	–	–	–	55.4%	73.6%	76.9%	67.8%	–	–	–	–
COC(=O)[C@H](CC(C)C)N1C[C@]2(CC[C@@]3(C)[C@@H](CC[C@@H]4[C@@H]3CC[C@]3(C)C(=O)CC[C@@H]43)C2)OC1=O	0%	8.4%	–	–	–	57.6%	93.6%	82.3%	88.4%	–	–	–	–
C[C@]12CC[C@@]3(C[C@@H]1CC[C@@H]1[C@@H]2CC[C@]2(C)C(=O)CC[C@@H]12)CN(CCCc1ccccc1)CC(=O)O3	64.9%	55.5%	74.9%	90.5%	92.3%	–	–	–	–	–	–	–	–
CC(C)C[C@@H]1NC[C@]2(CC[C@@]3(C)[C@@H](CC[C@@H]4[C@@H]3CC[C@]3(C)C(=O)CC[C@@H]43)C2)OC1=O	14.5%	11.1%	–	–	–	39.4%	84.9%	69.3%	83.8%	–	–	–	–
C[C@]12CC[C@@]3(C[C@@H]1CC[C@@H]1[C@@H]2CC[C@]2(C)C(=O)CC[C@@H]12)CN(CCCCc1ccccc1)CC(=O)O3	5.3%	19.2%	79.9%	91.1%	91.3%	–	–	–	–	–	–	–	–
C[C@]12CC[C@@H](O)C[C@@H]1CC[C@@H]1[C@@H]2CC[C@]2(C)C(=O)CC[C@@H]12 [ANDROSTERONE]	–	–	–	–	–	–	–	–	–	–	90 nM	–	–
C[C@]12CC[C@@]3(C[C@@H]1CC[C@@H]1[C@@H]2CC[C@]2(C)C(=O)CC[C@@H]12)CN(CCc1ccccc1)CC(=O)O3	48.9%	79.7%	78.5%	92.2%	95.2%	–	–	–	–	–	–	–	–
C[C@]12CCC(=O)C=C1CC[C@@H]1[C@@H]2CC[C@]2(C)C(=O)CC[C@@H]12 [ANDROSTENEDIONE]	–	–	–	–	–	–	–	–	–	–	169 nM	–	–
C[C@]12CC[C@@]3(C[C@@H]1CC[C@@H]1[C@@H]2CC[C@]2(C)C(=O)CC[C@@H]12)CN(Cc1ccccc1)CC(=O)O3	8.1%	30.5%	80.8%	91.6%	94.3%	56%	89.2%	90.9%	95.2%	27.2%	–	–	–
C[C@]12CC[C@@]3(C[C@@H]1CC[C@@H]1[C@@H]2CC[C@]2(C)C(=O)CC[C@@H]12)CN(CC(CN1CCOCC1)OC(=O)C1CCCCC1)C(=O)O3 (some centres not stated)	4.8%	9.4%	–	–	–	51.5%	93.1%	93.9%	97.2%	–	–	–	–
C[C@]12CC[C@@]3(C[C@@H]1CC[C@@H]1[C@@H]2CC[C@]2(C)C(=O)CC[C@@H]12)CN(Cc1ccc(Br)cc1)CC(=O)O3	21.8%	45.7%	79.1%	92.9%	91.6%	–	–	–	–	–	–	–	–
O=C1OC2(CCCCC2)CN[C@H]1Cc1ccccc1	–	–	–	–	20.6%	–	–	–	–	–	–	–	–
